Assay results taken from ChEMBL document CHEMBL3596194, “Design, synthesis and biological evaluation of bivalent benzoxazolone and benzothiazolone ligands as potential anti-inflammatory/analgesic agents” (Bioorg Med Chem, 2015).
Active and inactive are the calls of the source. The calls are words filed in the database; no cut-off is given here.

tested on: not listed separately; assay: Antiinflammatory activity in human SW1353 cells assessed as inhibition of PMA-induced NF-kappaB activity incubated for 30 mins prior to PMA challenge measured after 8 hrs by luciferase reporter gene assay; format: cell-based; conditions: not given
Outline: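 SW1353 cells in DMEM/F12 with 10% FBS, electroporated with NF-κB luciferase plasmid (160 V, one 70-ms pulse), plated at 1.25 × 10⁵ cells/well. After 24 h, graded compound concentrations added 30 min before PMA 70 ng/mL, then 8 h incubation. Luciferase read-out, % inhibition versus vehicle, IC50 from dose curves. Sp-1 reporter served as nonspecific control.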

| SMILES | IC50 [µM] |
| --- | --- |
| C=C1C(=O)O[C@@H]2[C@H]3O[C@]3(C)CC/C=C(\C)CC[C@@H]12 | 2.57 |
| O=c1oc2ccccc2n1CCCCCCN1CCN(CCCCn2c(=O)oc3ccccc32)CC1 | 1.24 |
| O=c1oc2ccccc2n1CCCCCCN1CCN(CCCCCn2c(=O)oc3ccccc32)CC1 | 1.4 |
| O=c1sc2ccccc2n1CCCCCCN1CCN(CCCn2c(=O)sc3ccccc32)CC1 | 2.4 |
| O=c1sc2ccccc2n1CCCCCCN1CCN(CCn2c(=O)sc3ccccc32)CC1 | 2.95 |
| O=c1oc2ccccc2n1CCCCCCN1CCN(CCn2c(=O)oc3ccccc32)CC1 | 3.07 |

tested on: SW1353; assay: Antiinflammatory activity in human SW1353 cells assessed as inhibition of PMA-induced NF-kappaB activity up to 25 ug/ml incubated for 30 mins prior to PMA challenge measured after 8 hrs by luciferase reporter gene assay; format: cell-based; conditions: not given
Outline: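 SW1353 chondrosarcoma cells grown in DMEM/F12 with 10% FBS at 37 °C, 5% CO2. Cells electroporated with an NF-κB luciferase plasmid (50 μg/mL, 160 V, one 70-ms pulse) and plated at 1.25 × 10⁵ cells/well. After 24 h, compound was added 30 min before PMA (70 ng/mL), then 8 h incubation. Luciferase read-out as % inhibition vs vehicle; IC50 from dose curves. Sp-1 served as a counter-screen.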

| SMILES | inhibition |
| --- | --- |
| O=c1oc2ccccc2n1CCCCCCN1CCN(CCCCCCn2c(=O)oc3ccccc32)CC1 | inactive |
| O=c1oc2ccccc2n1CCCCCN1CCN(CCCn2c(=O)oc3ccccc32)CC1 | inactive |
| O=c1oc2ccccc2n1CCCCCCN1CCN(CCCn2c(=O)oc3ccccc32)CC1 | inactive |

tested on: not listed separately; assay: Cytotoxicity against pig LLC-PK11 cells up to 25 ug/ml after 48 hrs by neutral red assay relative to control; format: cell-based, Sus scrofa; conditions: llc-pk11, 48 h
Outline: (§1)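 Cells grown in RPMI-1640 with 10% bovine calf serum and amikacin at 37 °C, 5% CO2. Seeded at 25,000 cells/well and grown 24 h, then exposed 48 h to samples diluted in serum-free medium. Viability by Neutral Red; % decrease vs vehicle; IC50 from dose curves. Triplicate runs, mean reported; doxorubicin as positive control.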

| SMILES | Activity |
| --- | --- |
| O=c1oc2ccccc2n1CCCCCCN1CCN(CCCCCCn2c(=O)oc3ccccc32)CC1 | Non-toxic |
| O=c1oc2ccccc2n1CCCCCN1CCN(CCn2c(=O)oc3ccccc32)CC1 | Non-toxic |
| O=c1oc2ccccc2n1CCCCCN1CCN(CCCn2c(=O)oc3ccccc32)CC1 | Non-toxic |
| O=c1oc2ccccc2n1CCCCCCN1CCN(CCCCn2c(=O)oc3ccccc32)CC1 | Non-toxic |
| O=c1oc2ccccc2n1CCCCCCN1CCN(CCCCCn2c(=O)oc3ccccc32)CC1 | Non-toxic |
| O=c1oc2ccccc2n1CCCCCCN1CCN(CCCn2c(=O)oc3ccccc32)CC1 | Non-toxic |
| O=c1sc2ccccc2n1CCCCCCN1CCN(CCCn2c(=O)sc3ccccc32)CC1 | Non-toxic |
| O=c1sc2ccccc2n1CCCCCCN1CCN(CCn2c(=O)sc3ccccc32)CC1 | Non-toxic |
| O=c1oc2ccccc2n1CCCCCCN1CCN(CCn2c(=O)oc3ccccc32)CC1 | Non-toxic |

tested on: Vero; assay: Cytotoxicity against African green monkey Vero cells up to 25 ug/ml after 48 hrs by neutral red assay relative to control; format: cell-based; conditions: chlorocebus sabaeus; outline: as §1

| SMILES | Activity |
| --- | --- |
| O=c1oc2ccccc2n1CCCCCCN1CCN(CCCCCCn2c(=O)oc3ccccc32)CC1 | Non-toxic |
| O=c1oc2ccccc2n1CCCCCN1CCN(CCn2c(=O)oc3ccccc32)CC1 | Non-toxic |
| O=c1oc2ccccc2n1CCCCCN1CCN(CCCn2c(=O)oc3ccccc32)CC1 | Non-toxic |
| O=c1oc2ccccc2n1CCCCCCN1CCN(CCCCn2c(=O)oc3ccccc32)CC1 | Non-toxic |
| O=c1oc2ccccc2n1CCCCCCN1CCN(CCCCCn2c(=O)oc3ccccc32)CC1 | Non-toxic |
| O=c1oc2ccccc2n1CCCCCCN1CCN(CCCn2c(=O)oc3ccccc32)CC1 | Non-toxic |
| O=c1sc2ccccc2n1CCCCCCN1CCN(CCCn2c(=O)sc3ccccc32)CC1 | Non-toxic |
| O=c1sc2ccccc2n1CCCCCCN1CCN(CCn2c(=O)sc3ccccc32)CC1 | Non-toxic |
| O=c1oc2ccccc2n1CCCCCCN1CCN(CCn2c(=O)oc3ccccc32)CC1 | Non-toxic |

tested on: SK-OV-3; assay: Cytotoxicity against human SKOV3 cells up to 25 ug/ml after 48 hrs by neutral red assay relative to control; format: cell-based; conditions: sk-ov-3, 48 h; outline: as §1

| SMILES | Activity |
| --- | --- |
| O=c1oc2ccccc2n1CCCCCCN1CCN(CCCCCCn2c(=O)oc3ccccc32)CC1 | Non-toxic |
| O=c1oc2ccccc2n1CCCCCN1CCN(CCn2c(=O)oc3ccccc32)CC1 | Non-toxic |
| O=c1oc2ccccc2n1CCCCCN1CCN(CCCn2c(=O)oc3ccccc32)CC1 | Non-toxic |
| O=c1oc2ccccc2n1CCCCCCN1CCN(CCCCn2c(=O)oc3ccccc32)CC1 | Non-toxic |
| O=c1oc2ccccc2n1CCCCCCN1CCN(CCCCCn2c(=O)oc3ccccc32)CC1 | Non-toxic |
| O=c1oc2ccccc2n1CCCCCCN1CCN(CCCn2c(=O)oc3ccccc32)CC1 | Non-toxic |
| O=c1sc2ccccc2n1CCCCCCN1CCN(CCCn2c(=O)sc3ccccc32)CC1 | Non-toxic |
| O=c1sc2ccccc2n1CCCCCCN1CCN(CCn2c(=O)sc3ccccc32)CC1 | Non-toxic |
| O=c1oc2ccccc2n1CCCCCCN1CCN(CCn2c(=O)oc3ccccc32)CC1 | Non-toxic |

tested on: BT-549; assay: Cytotoxicity against human BT549 cells after 48 hrs by neutral red assay relative to control; format: cell-based; conditions: BT-549, 48 h
Outline: (§2)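 Cells grown in RPMI-1640 with 10% bovine calf serum and amikacin at 37°C, 5% CO₂. Seeded 25,000 cells/well, grown 24 h, then exposed to compounds diluted in serum-free medium for 48 h. Viability by Neutral Red uptake, % decrease versus vehicle control. IC50 from dose curves, triplicate means. Doxorubicin positive control.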

| SMILES | IC50 [µM] |
| --- | --- |
| O=c1oc2ccccc2n1CCCCCCN1CCN(CCCCCCn2c(=O)oc3ccccc32)CC1 | 18.5 |
| O=c1oc2ccccc2n1CCCCCCN1CCN(CCCCCn2c(=O)oc3ccccc32)CC1 | 22.5 |
| O=c1sc2ccccc2n1CCCCCCN1CCN(CCCn2c(=O)sc3ccccc32)CC1 | 25 |
| O=c1sc2ccccc2n1CCCCCCN1CCN(CCn2c(=O)sc3ccccc32)CC1 | 25 |

tested on: BT-549; assay: Cytotoxicity against human BT549 cells up to 25 ug/ml after 48 hrs by neutral red assay relative to control; format: cell-based; conditions: bt-549, 48 h; outline: as §1

| SMILES | Activity |
| --- | --- |
| O=c1oc2ccccc2n1CCCCCN1CCN(CCn2c(=O)oc3ccccc32)CC1 | Non-toxic |
| O=c1oc2ccccc2n1CCCCCN1CCN(CCCn2c(=O)oc3ccccc32)CC1 | Non-toxic |
| O=c1oc2ccccc2n1CCCCCCN1CCN(CCCCn2c(=O)oc3ccccc32)CC1 | Non-toxic |
| O=c1oc2ccccc2n1CCCCCCN1CCN(CCCn2c(=O)oc3ccccc32)CC1 | Non-toxic |
| O=c1oc2ccccc2n1CCCCCCN1CCN(CCn2c(=O)oc3ccccc32)CC1 | Non-toxic |

tested on: KB; assay: Cytotoxicity against human KB cells up to 25 ug/ml after 48 hrs by neutral red assay relative to control; format: cell-based; conditions: not given; outline: as §1

| SMILES | Activity |
| --- | --- |
| O=c1oc2ccccc2n1CCCCCCN1CCN(CCCCCCn2c(=O)oc3ccccc32)CC1 | Non-toxic |
| O=c1oc2ccccc2n1CCCCCN1CCN(CCn2c(=O)oc3ccccc32)CC1 | Non-toxic |
| O=c1oc2ccccc2n1CCCCCN1CCN(CCCn2c(=O)oc3ccccc32)CC1 | Non-toxic |
| O=c1oc2ccccc2n1CCCCCCN1CCN(CCCCn2c(=O)oc3ccccc32)CC1 | Non-toxic |
| O=c1oc2ccccc2n1CCCCCCN1CCN(CCCCCn2c(=O)oc3ccccc32)CC1 | Non-toxic |
| O=c1oc2ccccc2n1CCCCCCN1CCN(CCCn2c(=O)oc3ccccc32)CC1 | Non-toxic |
| O=c1sc2ccccc2n1CCCCCCN1CCN(CCCn2c(=O)sc3ccccc32)CC1 | Non-toxic |
| O=c1sc2ccccc2n1CCCCCCN1CCN(CCn2c(=O)sc3ccccc32)CC1 | Non-toxic |
| O=c1oc2ccccc2n1CCCCCCN1CCN(CCn2c(=O)oc3ccccc32)CC1 | Non-toxic |

tested on: SK-MEL; assay: Cytotoxicity against human SK-MEL cells after 48 hrs by neutral red assay relative to control; format: cell-based; conditions: not given; outline: as §2

| SMILES | IC50 [µM] |
| --- | --- |
| O=c1oc2ccccc2n1CCCCCCN1CCN(CCCCCCn2c(=O)oc3ccccc32)CC1 | 21.3 |
| O=c1oc2ccccc2n1CCCCCCN1CCN(CCCCCn2c(=O)oc3ccccc32)CC1 | 23 |
| O=c1sc2ccccc2n1CCCCCCN1CCN(CCCn2c(=O)sc3ccccc32)CC1 | 12 |
| O=c1sc2ccccc2n1CCCCCCN1CCN(CCn2c(=O)sc3ccccc32)CC1 | 25 |

tested on: SK-MEL; assay: Cytotoxicity against human SK-MEL cells up to 25 ug/ml after 48 hrs by neutral red assay relative to control; format: cell-based; conditions: not given; outline: as §1

| SMILES | Activity |
| --- | --- |
| O=c1oc2ccccc2n1CCCCCN1CCN(CCn2c(=O)oc3ccccc32)CC1 | Non-toxic |
| O=c1oc2ccccc2n1CCCCCN1CCN(CCCn2c(=O)oc3ccccc32)CC1 | Non-toxic |
| O=c1oc2ccccc2n1CCCCCCN1CCN(CCCCn2c(=O)oc3ccccc32)CC1 | Non-toxic |
| O=c1oc2ccccc2n1CCCCCCN1CCN(CCCn2c(=O)oc3ccccc32)CC1 | Non-toxic |
| O=c1oc2ccccc2n1CCCCCCN1CCN(CCn2c(=O)oc3ccccc32)CC1 | Non-toxic |
